Activity calls are given as the source filed them. No cut-off for these calls is given here.
Legend:
Plasmodium falciparum = assay: Antimalarial activity against Plasmodium falciparum Dd2 […] cells after 72 hrs by [3H]hypoxanthine incorporation assay; assay type: functional, organism-based
In short: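 Synchronized (sorbitol) blood-stage P. falciparum Dd2 cultures exposed to a range of compound concentrations for 72 h; growth read by [³H]-hypoxanthine incorporation, percent inhibition used to derive IC₅₀. At least three independent repeats, mean ± SEM.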

[1] = Cytotoxicity against human HeLa cells after 72 hrs by methylene blue staining; assay type: cell-based
In short: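 HeLa cells in RPMI 1640 with 10% heat-inactivated FBS and gentamicin; ~10,000 cells/well preincubated 48 h, then exposed to compound (DMSO stock 10 mg/mL diluted 1:200) for 72 h at 37 °C, 5% CO₂. Glutaraldehyde fixation, 0.05% methylene blue staining, elution with 0.33 M HCl, OD 660 nm.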

[2] = Selectivity index, ratio of CC50 for human HeLa cells to IC50 for Plasmodium falciparum Dd2 […] cells; assay type: functional
In short: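 Selectivity index computed as HeLa CC₅₀ (72 h methylene blue assay) divided by P. falciparum Dd2 IC₅₀ (72 h [³H]-hypoxanthine assay).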

[3] = test system: Trypanosoma brucei brucei; assay: Antitrypanosomal activity against Trypanosoma brucei brucei TC221 after 48 hrs by alamar blue assay; assay type: functional, organism-based; settings: TC221, 48 h
In short: (§1)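 T. b. brucei TC 221 trypomastigotes grown in Baltz medium; 10⁴ parasites/mL exposed to graded compound concentrations (DMSO or 0.1 M NaOH solutions) at 37 °C, 5% CO₂. Alamar Blue absorbance at 550 nm (reference 630 nm) read at 48 h and 72 h. Parasite-only and compound-only controls; ED₅₀ by linear interpolation of three measurements.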

[4] = molecular target: T1, Multidrug resistance protein Pgh1 (Plasmodium falciparum) (UniProt Q9NG76); assay: Inhibition of Plasmodium PGH1-mediated fluorochrome accumulation into parasite digestive vacuole at […] concentration
T1 sequence (whole entry): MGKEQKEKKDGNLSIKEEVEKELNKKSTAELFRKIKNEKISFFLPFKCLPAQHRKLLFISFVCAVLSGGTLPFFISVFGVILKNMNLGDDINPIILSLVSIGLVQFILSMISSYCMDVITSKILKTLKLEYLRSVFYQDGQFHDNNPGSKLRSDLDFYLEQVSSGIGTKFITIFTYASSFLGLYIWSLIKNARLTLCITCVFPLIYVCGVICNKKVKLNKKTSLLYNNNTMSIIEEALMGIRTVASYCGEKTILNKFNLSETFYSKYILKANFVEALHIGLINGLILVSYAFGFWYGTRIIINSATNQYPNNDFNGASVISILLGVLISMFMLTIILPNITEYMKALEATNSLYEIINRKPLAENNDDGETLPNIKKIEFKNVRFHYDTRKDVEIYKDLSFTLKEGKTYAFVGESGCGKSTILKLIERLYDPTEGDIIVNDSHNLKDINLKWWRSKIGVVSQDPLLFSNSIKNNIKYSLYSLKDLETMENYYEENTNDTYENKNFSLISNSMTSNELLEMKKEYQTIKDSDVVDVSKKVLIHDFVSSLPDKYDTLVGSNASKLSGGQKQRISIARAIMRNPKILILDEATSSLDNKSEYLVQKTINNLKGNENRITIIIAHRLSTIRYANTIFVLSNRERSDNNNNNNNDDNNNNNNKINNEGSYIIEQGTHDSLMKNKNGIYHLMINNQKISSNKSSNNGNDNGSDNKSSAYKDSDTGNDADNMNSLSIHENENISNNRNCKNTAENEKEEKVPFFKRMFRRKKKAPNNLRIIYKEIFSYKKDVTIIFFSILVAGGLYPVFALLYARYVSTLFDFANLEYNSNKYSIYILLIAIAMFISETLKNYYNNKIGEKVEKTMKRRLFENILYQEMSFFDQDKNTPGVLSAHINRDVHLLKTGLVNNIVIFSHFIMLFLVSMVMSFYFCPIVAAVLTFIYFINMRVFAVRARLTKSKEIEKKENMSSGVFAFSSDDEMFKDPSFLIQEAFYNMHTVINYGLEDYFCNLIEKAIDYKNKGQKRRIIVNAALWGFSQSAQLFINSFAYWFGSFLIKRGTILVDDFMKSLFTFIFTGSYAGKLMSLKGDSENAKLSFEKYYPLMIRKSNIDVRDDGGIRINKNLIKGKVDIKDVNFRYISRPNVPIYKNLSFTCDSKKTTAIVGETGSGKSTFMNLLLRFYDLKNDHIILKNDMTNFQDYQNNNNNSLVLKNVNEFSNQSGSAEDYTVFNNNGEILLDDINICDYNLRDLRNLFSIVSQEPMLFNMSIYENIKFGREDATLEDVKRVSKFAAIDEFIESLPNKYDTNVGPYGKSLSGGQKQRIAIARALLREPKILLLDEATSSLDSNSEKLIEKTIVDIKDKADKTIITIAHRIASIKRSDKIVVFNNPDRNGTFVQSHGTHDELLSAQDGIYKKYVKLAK

[5] = test system: Trypanosoma brucei brucei; assay: Antitrypanosomal activity against Trypanosoma brucei brucei TC221 after 72 hrs by alamar blue assay; assay type: functional, organism-based; settings: TC221, 72 h; in short: as §1
[6] = molecular target: ATP-dependent translocase ABCB1 (Homo sapiens, UniProt P08183); assay: Inhibition of ABCB1 overexpressed in human CCRF-CEM/VCR1000 cell assessed as inhibition of daunomycin efflux after 30 mins by FACS analysis

Compound | IC50 (Plasmodium falciparum) [µM] | CC50 at 72 h [1] [µM] | Ratio CC50/IC50 [2] | IC50 [3] [µM] | inhibition [4] | IC50 [5] [µM] | EC50 [6] [µM]
CN1CCN(CC(=O)Nc2ccc(NC(=O)c3ccccc3)cc2C(=O)c2ccccc2)CC1 | > 16 | > 109 | >7 | 49.4 | inactive | 83.2 | 
CN1CCN(CC(=O)Nc2ccc(NC(=O)c3ccc4ccccc4c3)cc2C(=O)c2ccccc2)CC1 | 2.01 | 9 | 5 | 0.81 | inactive | 2.01 | 0.48
CN1CCN(CC(=O)Nc2ccc(NC(=O)CCc3ccccc3)cc2C(=O)c2ccccc2)CC1 | 6.72 | 80 | 12 | 13.9 | inactive | 21.9 | 2.23
CC1CCN(C(=O)Nc2ccc(NC(=O)C(c3ccccc3)N3CCN(C)CC3)c(C(=O)c3ccccc3)c2)CC1 (configuration not stated) | > 16 |  |  |  | inactive |  | 4.97
CC(C)N(C(=O)Nc1ccc(NC(=O)C(c2ccccc2)N2CCN(C)CC2)c(C(=O)c2ccccc2)c1)C(C)C (configuration not stated) | 0.11 | 4 | 36 |  | inactive |  | 0.46
CCC(=O)Nc1ccc(NC(=O)CN2CCN(C)CC2)c(C(=O)c2ccccc2)c1 | > 16 | > 122 | >8 | 53.4 | inactive | 71.5 | 
CC(=O)Nc1ccc(NC(=O)CN2CCN(C)CC2)c(C(=O)c2ccccc2)c1 | 9.45 | 53 | 6 | 23.1 | inactive | 22.9 | 
CN1CCN(C(C(=O)Nc2ccc(NC(=O)c3cccnc3)cc2C(=O)c2ccccc2)c2ccccc2)CC1 (configuration not stated) | 2.26 | 37 | 16 | 5.06 | inactive | 7.02 | 5.12
CN1CCN(C(C(=O)Nc2ccc(NC(=O)c3ccccc3)cc2C(=O)c2ccccc2)c2ccccc2)CC1 (racemic) | 1.61 | 16 | 10 | 3.28 | inactive | 3.28 | 0.24
CCC(=O)Nc1ccc(NC(=O)C(c2ccccc2)N2CCN(C)CC2)c(C(=O)c2ccccc2)c1 (racemic) | 7.19 | 84 | 12 | 16.7 | inactive | 24.6 | 3.3
CN1CCN(C(C(=O)Nc2ccc(NC(=O)c3ccc4ccccc4c3)cc2C(=O)c2ccccc2)c2ccccc2)CC1 (racemic) | 0.24 | 4 | 17 | 1.98 | inactive | 2.64 | 0.04
CN1CCN(C(C(=O)Nc2ccc(NC(=O)CCc3ccccc3)cc2C(=O)c2ccccc2)c2ccccc2)CC1 (racemic) | 1.8 | 8 | 4 | 3.27 | inactive | 3.02 | 0.06
CN1CCN(C(C(=O)Nc2ccc(NC(=O)Cc3ccccc3)cc2C(=O)c2ccccc2)c2ccccc2)CC1 (racemic) | 2 | 16 | 8 | 3.64 | inactive | 3.25 | 0.36
CN1CCN(C(C(=O)Nc2ccc(NC(=O)c3cccc4ccccc34)cc2C(=O)c2ccccc2)c2ccccc2)CC1 (racemic) | 0.93 | 4 | 4 | 1.93 | inactive | 2.68 | 0.23
CN1CCN(C(C(=O)Nc2ccc(NS(=O)(=O)c3ccccc3)cc2C(=O)c2ccccc2)c2ccccc2)CC1 (racemic) | 0.91 | 26 | 29 | 5.38 | inactive | 2.92 | 0.89
CN1CCN(C(C(=O)Nc2ccc(N(S(=O)(=O)c3ccccc3)S(=O)(=O)c3ccccc3)cc2C(=O)c2ccccc2)c2ccccc2)CC1 (racemic) | 1.24 | 12 | 10 | 3.01 | inactive | 3.12 | 0.04
CC(=O)Nc1ccc(NC(=O)C(c2ccccc2)N2CCN(C)CC2)c(C(=O)c2ccccc2)c1 (racemic) | 9.72 | 105 | 11 | 9.05 | inactive | 6.59 | 6.29
CN1CCN(C(C(=O)Nc2ccc(NC(=O)C(C)(C)C)cc2C(=O)c2ccccc2)c2ccccc2)CC1 (racemic) | 3.04 | 45 | 15 | 11.4 | inactive | 4.67 | 0.39

Reference: ChEMBL document CHEMBL1152663, “Antimalarial and antitrypanosomal activity of a series of amide and sulfonamide derivatives of a 2,5-diaminobenzophenone” (Bioorg Med Chem, 2009)
